ChEMBL document CHEMBL1121782, “New monofunctional reagents for DNA as possible agents for the photochemotherapy of psoriasis: derivatives of 4,5'-dimethylangelicin” (J Med Chem, 1981)
In brackets after ≈: the same amount, converted by molar mass.

Tests used:
[1] = Specific radioactivity of the compound.; type: ADME
Nucleic Acid = assay: The compound was tested for its ability to bind to calf thymus DNA; type: nucleic-acid assay; conditions: Bos taurus
In short: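 Calf thymus DNA (hypochromicity over 40%) in water with 1.5 × 10-2 M NaCl and 1 × 10^-3 M EDTA, no irradiation. Ground-state binding by equilibrium dialysis or fluorimetric titration. r (ligand bound per nucleotide) and c (free ligand, mol/L) plotted per Scatchard. Intrinsic constant K and site size n fitted iteratively to McGhee–von Hippel by least squares until both changed by less than 1%.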

[2] = Water solubility of the compound; type: ADME; conditions: for S: buffer; for solubility: water, read-out: S
Mus musculus [3] = organism: Mus musculus; assay: Compound was evaluated for its ability to inhibit RNA synthesis in Ehrlich ascites tumor cells by irradiation (365 nM),; type: functional
In short: (§1)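 Ehrlich ascites tumor cells in Hank's solution (2 × 10^7 cells/mL) irradiated on ice with 1.9 × 10^-5 M compound, Philips HPW 125 lamp at 20 cm (2.02 × 10^16 quanta/s incident). 2 × 10^6 cells then pulsed 15 min at 37 °C with 1 μCi [3H]thymidine (DNA) or [3H]uridine (RNA). Acid-insoluble counts taken as % of untreated cells. D50 is the UV-A dose giving 50% inhibition. Each dose run at least in duplicate.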

Mus musculus [4] = organism: Mus musculus; assay: compound was evaluated for its ability to inhibit DNA synthesis in Ehrlich ascites tumor cells by irradiation (365 nM); type: functional; in short: as §1
Mus musculus [5] = organism: Mus musculus; assay: Compound was evaluated for its ability to inhibit DNA synthesis in Ehrlich ascites tumor cells by irradiation (365 nM); type: functional
In short: (§2)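 Ehrlich ascites tumour cells in Hank's solution (2 × 10^7 cells/mL) irradiated on ice with UV-A (Philips HPW 125, 20 cm; 2.02 × 10^16 quanta/s on whole sample) with 1.9 × 10^-5 M compound. Then 2 × 10^6 cells incubated 15 min at 37 °C with 1 μCi [3H]thymidine (DNA) or [3H]uridine (RNA). TCA-insoluble counts as % of untreated; D50 = UV dose giving 50% inhibition; doses ≥duplicate.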

Mus musculus [6] = organism: Mus musculus; assay: Compound was evaluated for its ability to inhibit RNA synthesis in Ehrlich ascites tumor cells by irradiation (365 nM); type: functional; in short: as §2

Specific radioactivity [1] [Ci/M]	K (Nucleic Acid)	S [2] [M l-1]	solubility [2] [µg/mL]	Structure (SMILES)	D50 (Mus musculus [3]) [quanta*10e-18]	D50 (Mus musculus [4]) [quanta*10e-18]	D50 (Mus musculus [5]) [quanta*10e-18]	D50 (Mus musculus [6]) [quanta*10e-18]
5.11	1400	3.7e-05	8 (≈ 37.3 µM)	Cc1cc2c(ccc3c(C)cc(=O)oc32)o1	13.5	10.8		
0.21	700	0.000056	15.3 (≈ 59.2 µM)	COCc1c(C)oc2ccc3c(C)cc(=O)oc3c12	13.8	22.7		

More lines, now with the values behind:

Structure (SMILES)	Specific radioactivity [1] [Ci/M]	K (Nucleic Acid)	S [2] [M l-1]	solubility [2] [µg/mL]	D50 (Mus musculus [3]) [quanta*10e-18]	D50 (Mus musculus [4]) [quanta*10e-18]	D50 (Mus musculus [5]) [quanta*10e-18]	D50 (Mus musculus [6]) [quanta*10e-18]
Cc1oc2ccc3c(C)cc(=O)oc3c2c1CN.Cl	0.13	16300	> 0.004	> 1000	100	100		
O=c1ccc2ccc3occc3c2o1 [ANGELICIN]	1.59						25	23.3
Cc1oc2ccc3c(C)cc(=O)oc3c2c1CO	0.13	1250	0.00007	17.1 (≈ 70 µM)	13.8	9.2		
